Assay type in all cases: functional, cell-based
Assay [1] relates to HepG2. Description: Cytotoxicity against human HepG2 cells by rapid colorimetric assay. In short, it runs like this:
(§1)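 A549, SNU-1, K562 and HepG2 cells were grown in RPMI1640 and MEM with 10% FBS at 37 °C in a CO2 incubator before testing against the cell panel.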

Assay [2] has as its system K562. Description: Cytotoxicity against human K562 cells by rapid colorimetric assay. In short, it runs like this:
as §1

Assay [3] relates to A549. The assay can be described thus: Cytotoxicity against human A549 cells by rapid colorimetric assay. The procedure, abridged:
as §1

In assay [4] the test system is HL-60. Description: Cytotoxicity against human HL60 cells by rapid colorimetric assay. In short, it runs like this: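 HL-60 human promyelocytic leukaemia cells were maintained in IMDM with 20% FBS at 37 °C in a CO2 incubator before testing against the cell panel.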
Assay [5] deals with SNU1. The assay can be described thus: Cytotoxicity against human SNU1 cells by rapid colorimetric assay. The procedure, abridged: as §1

As for `CC(=O)O[C@H]1CC[C@]2(C)[C@H]3CC=C4[C@@H]5CC(C)(C)CC[C@]5(C)CC[C@@]4(C(=O)O)[C@]3(C)C[C@@H](O)[C@H]2C1(C)C`, the IC50 in assay [1] is above 10 µM; in assay [2] it was above 10 µM; in assay [3], above 10 µM; in assay [4], 5.1 µM; in assay [5], above 10 µM.

As for `C=C1[C@@H]2[C@H](O)C[C@]3(C)[C@H](CC=C4[C@@H]5CC(C)(C)CC[C@]5(C)CC[C@]43C(=O)O)[C@@]2(C)CC[C@@H]1O`, the IC50 in assay [1], in assay [2], in assay [3], in assay [4] and in assay [5] was above 10 µM each time.

As for `CC(=O)O[C@H]1CC[C@]2(C)[C@H]3CC=C4[C@@H]5[C@@H](C)[C@H](C)CC[C@]5(C)CC[C@@]4(C(=O)O)[C@]3(C)CC[C@H]2C1(C)C`, the IC50 was above 10 µM in assay [1]; above 10 µM in assay [2]; above 10 µM in assay [3]; 9.4 µM in assay [4]; above 10 µM in assay [5].

For the molecule `CC(=O)O[C@H]1CC[C@]2(C)[C@H]3CC=C4[C@@H]5[C@@H](C)[C@H](C)CC[C@]5(C)CC[C@@]4(C(=O)O)[C@]3(C)C[C@@H](O)[C@H]2C1(C)C`, the half-inhibitory concentration (IC50) in assay [1] is above 10 µM; in assay [2], above 10 µM; in assay [3], above 10 µM; in assay [4] it was 9.6 µM; in assay [5] it was above 10 µM.

On to `CC(=O)O[C@@H]1CC[C@]2(C)[C@H]3CC=C4[C@@H]5[C@@H](C)[C@H](C)CC[C@]5(C)CC[C@@]4(C(=O)O)[C@]3(C)CC[C@H]2C1(C)C`, for which the half-maximal inhibitory concentration (IC50) in assay [1] is above 10 µM; in assay [2], above 10 µM; in assay [3] it was above 10 µM; in assay [4], 3.9 µM; in assay [5] it was above 10 µM.

Turning to `C[C@H]1[C@H](C)CC[C@]2(C)CC[C@]3(C(=O)O)C(=CC[C@@H]4[C@@]5(C)CC[C@H](O)[C@](C)(CO)[C@@H]5[C@H](O)C[C@]43C)[C@H]12`, the half-inhibitory concentration (IC50) in assay [1], in assay [2], in assay [3], in assay [4] and in assay [5] was above 10 µM each time.

In the case of `CC1(C)CC[C@]2(C)CC[C@]3(C(=O)O)C(=CC[C@@H]4[C@@]5(C)CC[C@H](O)C(C)(C)[C@@H]5CC[C@]43C)[C@@H]2C1`, the half-maximal inhibitory concentration (IC50) was above 10 µM in assay [1]; above 10 µM in assay [2]; above 10 µM in assay [3]; 8.9 µM in assay [4]; 9.3 µM in assay [5].

For `COc1cccc2c1C(=O)c1c(O)c3c(c(O)c1C2=O)C[C@@](O)(C(=O)CO)C[C@@H]3O[C@H]1C[C@H](N)[C@H](O)[C@H](C)O1` [DOXORUBICIN], the IC50 in assay [2] was determined as 2.5 µM; in assay [3], 2.2 µM; in assay [5] it was 4 µM.

For `CC1(C)CC[C@]2(C)CC[C@]3(C(=O)O)C(=CC[C@@H]4[C@@]5(C)CC[C@H](O)[C@@](C)(CO)[C@@H]5[C@H](O)C[C@]43C)[C@@H]2C1`, the IC50 in assay [1] was above 10 µM; in assay [2] it was above 10 µM; in assay [3] it was above 10 µM; in assay [4] it was 3.5 µM; in assay [5], above 10 µM.

As to `C[C@H]1[C@H](C)CC[C@]2(C)CC[C@]3(C(=O)O)C(=CC[C@@H]4[C@@]5(C)CC[C@H](O)C(C)(C)[C@@H]5CC[C@]43C)[C@H]12`, the 50% inhibitory concentration (IC50) in assay [1] is above 10 µM; in assay [2], above 10 µM; in assay [3] it was above 10 µM; in assay [4], 8.2 µM; in assay [5] it was above 10 µM.

Turning to `CC1(C)CC[C@]2(C)CC[C@]3(C(=O)O)C(=CC[C@@H]4[C@@]5(C)CC[C@@H](O)C(C)(C)C5=CC[C@]43C)[C@@H]2C1`, the half-inhibitory concentration (IC50) in assay [1], in assay [2], in assay [3], in assay [4] and in assay [5] was above 10 µM throughout.

On to `CC1(C)CC[C@]2(C)CC[C@]3(C(=O)O)C(=CC[C@@H]4[C@@]5(C)CC[C@H](O)[C@](C)(CO)[C@@H]5CC[C@]43C)[C@@H]2C1`, for which the 50% inhibitory concentration (IC50) in assay [1], in assay [2], in assay [3], in assay [4] and in assay [5] was above 10 µM each time.

Consider `CC[C@@]1(O)C(=O)OCc2c1cc1n(c2=O)Cc2cc3ccccc3nc2-1` [CAMPTOTHECIN], for which, in assay [4], it took 0.8 µM to reach half-maximal inhibition (IC50).

As to `CC(=O)O[C@@H]1CC[C@]2(C)[C@H]3CC=C4[C@@H]5CC(C)(C)CC[C@]5(C)CC[C@@]4(C(=O)O)[C@]3(C)CC[C@H]2C1(C)C`, the IC50 was above 10 µM in assay [1]; above 10 µM in assay [2]; above 10 µM in assay [3]; 9.3 µM in assay [4]; above 10 µM in assay [5].

For orientation: IC50 means the point on the concentration scale where inhibition reaches its midpoint. A high value points to weaker potency in that assay.

Values taken from ChEMBL document CHEMBL1152422, “Cytotoxic triterpenoids from the rhizomes of Astilbe chinensis” (J Nat Prod, 2009).
